The values that follow come from ChEMBL document CHEMBL3352219, “Triterpenes from Alisma orientalis act as androgen receptor agonists, progesterone receptor antagonists, and glucocorticoid receptor antagonists” (Bioorg Med Chem Lett, 2014).

SMILES strings stand for the structures. Calls of active or inactive are those of the source. The calls are words filed in the database; no cut-off is given here.

One data set concerns HepG2. Description: Cytotoxicity against human HepG2 cells. In kind it is cell-based.
Data set [1] has as its target T1, Progesterone receptor (Homo sapiens) (UniProt P06401).
T1 sequence (whole entry): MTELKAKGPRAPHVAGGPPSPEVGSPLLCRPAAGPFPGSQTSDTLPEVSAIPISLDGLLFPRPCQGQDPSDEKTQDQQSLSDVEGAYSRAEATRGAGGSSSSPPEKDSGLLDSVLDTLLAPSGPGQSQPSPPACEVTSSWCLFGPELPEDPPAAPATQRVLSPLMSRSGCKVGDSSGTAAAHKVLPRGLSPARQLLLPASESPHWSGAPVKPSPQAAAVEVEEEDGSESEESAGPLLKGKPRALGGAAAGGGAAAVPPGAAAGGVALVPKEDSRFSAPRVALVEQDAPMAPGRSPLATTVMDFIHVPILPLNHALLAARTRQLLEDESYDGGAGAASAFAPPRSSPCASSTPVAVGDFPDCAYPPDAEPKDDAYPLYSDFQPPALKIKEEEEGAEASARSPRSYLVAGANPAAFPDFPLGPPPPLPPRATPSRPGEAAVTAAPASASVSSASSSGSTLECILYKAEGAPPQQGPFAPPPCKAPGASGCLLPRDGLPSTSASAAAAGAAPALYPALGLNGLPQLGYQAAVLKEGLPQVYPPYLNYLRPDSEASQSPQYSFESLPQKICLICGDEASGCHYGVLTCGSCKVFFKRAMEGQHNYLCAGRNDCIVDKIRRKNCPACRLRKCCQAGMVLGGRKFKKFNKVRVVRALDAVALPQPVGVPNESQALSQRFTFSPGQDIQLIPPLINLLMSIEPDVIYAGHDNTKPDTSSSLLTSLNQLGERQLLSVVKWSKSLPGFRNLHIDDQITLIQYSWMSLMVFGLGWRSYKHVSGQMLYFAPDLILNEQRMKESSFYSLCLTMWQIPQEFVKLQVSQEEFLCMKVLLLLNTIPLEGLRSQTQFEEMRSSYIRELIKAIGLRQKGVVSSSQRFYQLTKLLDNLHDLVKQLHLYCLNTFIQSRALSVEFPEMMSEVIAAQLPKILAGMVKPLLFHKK
The data set is described as follows: Antagonist activity at progesterone receptor (unknown origin) expressed in human HepG2 cells assessed as reduction in progesterone-induced response at 10 uM by MMTV promoter-driven luciferase reporter gene assay. The data set is classed as cell-based. An outline of the steps: (§1)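 Triplicate HepG2 wells in phenol red-free, charcoal-stripped serum medium. Cotransfected with 2 µg pCMV-PR, 6 µg pMMTV-luc and 1 µg β-gal plasmid. Compound added with 10 nM progesterone for 24 h. Lysate luminescence normalized to β-galactosidase and expressed relative to progesterone alone (=1).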
A general note: In a reporter assay the amount or activity of a reporter protein is the signal.

Data set [2] addresses T2, Glucocorticoid receptor (Homo sapiens) (UniProt P04150).
T2 sequence (whole entry): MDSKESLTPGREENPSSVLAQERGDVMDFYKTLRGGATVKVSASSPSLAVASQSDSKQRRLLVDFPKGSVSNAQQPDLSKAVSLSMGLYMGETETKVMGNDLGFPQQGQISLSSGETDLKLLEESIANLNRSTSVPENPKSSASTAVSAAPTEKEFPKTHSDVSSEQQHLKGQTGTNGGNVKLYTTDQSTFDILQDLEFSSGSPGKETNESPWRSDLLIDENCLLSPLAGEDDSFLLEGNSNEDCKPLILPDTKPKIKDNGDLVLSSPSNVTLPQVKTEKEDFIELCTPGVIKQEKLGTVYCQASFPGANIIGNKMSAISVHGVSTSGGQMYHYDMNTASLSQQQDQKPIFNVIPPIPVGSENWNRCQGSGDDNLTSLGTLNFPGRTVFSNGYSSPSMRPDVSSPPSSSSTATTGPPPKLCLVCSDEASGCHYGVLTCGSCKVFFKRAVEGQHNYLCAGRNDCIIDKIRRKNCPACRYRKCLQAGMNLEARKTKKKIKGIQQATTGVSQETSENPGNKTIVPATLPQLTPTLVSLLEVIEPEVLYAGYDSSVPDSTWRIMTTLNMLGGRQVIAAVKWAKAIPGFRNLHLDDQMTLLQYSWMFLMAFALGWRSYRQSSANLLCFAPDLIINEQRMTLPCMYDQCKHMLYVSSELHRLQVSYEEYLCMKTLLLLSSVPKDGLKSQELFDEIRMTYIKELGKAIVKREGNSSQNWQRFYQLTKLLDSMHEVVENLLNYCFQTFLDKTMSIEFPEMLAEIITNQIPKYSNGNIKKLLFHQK
Description: Agonist activity at glucocorticoid receptor (unknown origin) expressed in human HepG2 cells assessed as relative luciferase activity at 20 uM by GRE promoter-driven luciferase reporter gene assay relative to dexamethasone.

The target in data set [3] is T2, Glucocorticoid receptor (Homo sapiens). The data set is described as follows: Antagonist activity at glucocorticoid receptor (unknown origin) expressed in human HepG2 cells assessed as reduction in dexamethasone-induced response at 100 nM by MMTV promoter-driven luciferase reporter gene assay. In kind it is cell-based. The settings on record: in the assay text read “GRE promoter-driven” for “MMTV promoter-driven”. An outline of the steps: (§2)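 HepG2 in phenol red-free DMEM with charcoal-stripped FBS, triplicate wells. Transfected with 2 µg pCMV-GR, 6 µg pGRE-luc reporter and 1 µg β-gal control. Compound co-treated with 5 nM dexamethasone for 24 h. Luciferase/β-galactosidase ratio expressed relative to dexamethasone alone (=1).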

Data set [4] deals with T1, Progesterone receptor (Homo sapiens). The data set is described as follows: Antagonist activity at progesterone receptor (unknown origin) expressed in human HepG2 cells assessed as reduction in progesterone-induced response at 1 uM by MMTV promoter-driven luciferase reporter gene assay. In kind it is cell-based. In short, it runs like this:
as §1

For data set [5], the target named is T3, Androgen receptor (Homo sapiens) (UniProt P10275).
T3 sequence (whole entry): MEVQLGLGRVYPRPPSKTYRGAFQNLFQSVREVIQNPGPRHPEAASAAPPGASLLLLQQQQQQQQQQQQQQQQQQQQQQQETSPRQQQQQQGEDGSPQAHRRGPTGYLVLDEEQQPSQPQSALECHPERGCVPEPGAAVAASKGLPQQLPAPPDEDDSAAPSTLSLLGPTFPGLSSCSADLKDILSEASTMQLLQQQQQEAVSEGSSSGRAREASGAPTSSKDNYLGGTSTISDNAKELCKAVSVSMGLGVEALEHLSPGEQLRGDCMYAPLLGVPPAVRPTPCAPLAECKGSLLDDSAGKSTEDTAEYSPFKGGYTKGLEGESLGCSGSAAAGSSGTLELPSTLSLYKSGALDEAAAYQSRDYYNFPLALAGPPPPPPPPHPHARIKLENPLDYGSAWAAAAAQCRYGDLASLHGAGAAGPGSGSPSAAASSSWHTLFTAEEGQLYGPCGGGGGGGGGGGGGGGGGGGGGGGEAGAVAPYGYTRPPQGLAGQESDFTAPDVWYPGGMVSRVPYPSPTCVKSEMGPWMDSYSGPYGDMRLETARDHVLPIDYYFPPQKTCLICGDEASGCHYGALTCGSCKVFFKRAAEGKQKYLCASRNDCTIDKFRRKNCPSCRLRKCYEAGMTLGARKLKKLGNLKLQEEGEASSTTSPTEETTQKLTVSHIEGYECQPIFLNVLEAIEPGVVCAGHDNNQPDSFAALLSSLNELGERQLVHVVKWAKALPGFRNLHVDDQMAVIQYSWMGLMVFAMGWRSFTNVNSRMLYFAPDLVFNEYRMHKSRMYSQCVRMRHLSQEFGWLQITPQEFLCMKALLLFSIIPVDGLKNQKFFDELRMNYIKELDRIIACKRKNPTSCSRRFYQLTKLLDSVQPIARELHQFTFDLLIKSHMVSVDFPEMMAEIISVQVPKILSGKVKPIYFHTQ
The data set is described as follows: Agonist activity at androgen receptor (unknown origin) expressed in human HepG2 cells assessed as relative luciferase activity at 1 uM by MMTV promoter-driven luciferase reporter gene assay relative to untreated vehicle control. In kind it is cell-based. In short, it runs like this: (§3)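 HepG2 in phenol red-free DMEM with 10% charcoal-stripped FBS, plated in triplicate at 1 × 10^5 cells/well. After 24 h, transfected with 2 µg wild-type AR expression plasmid (pCMV-AR), 6 µg pMMTV-luc reporter and 1 µg β-galactosidase plasmid. Treated 24 h, then lysed. Luciferase normalized to β-gal and expressed relative to DMSO vehicle (=1).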

The target in data set [6] is T3, Androgen receptor (Homo sapiens). The data set is described as follows: Agonist activity at androgen receptor (unknown origin) expressed in human HepG2 cells assessed as relative luciferase activity at 100 nM by MMTV promoter-driven luciferase reporter gene assay relative to untreated vehicle control. In kind it is cell-based. An outline of the steps: as §3
The target of data set [7] is T1, Progesterone receptor (Homo sapiens). The data set is described as follows: Agonist activity at progesterone receptor (unknown origin) expressed in human HepG2 cells assessed as relative luciferase activity at 20 uM by MMTV promoter-driven luciferase reporter gene assay relative to progesterone. In kind it is cell-based.
The target in data set [8] is T2, Glucocorticoid receptor (Homo sapiens). Description: Antagonist activity at glucocorticoid receptor (unknown origin) expressed in human HepG2 cells assessed as reduction in dexamethasone-induced response at 1 uM by MMTV promoter-driven luciferase reporter gene assay. The data set is classed as cell-based. The settings on record: in the assay text read “GRE promoter-driven” for “MMTV promoter-driven”. In short, it runs like this: as §2

In data set [9] the target is T1, Progesterone receptor (Homo sapiens). The data set is described as follows: Antagonist activity at progesterone receptor (unknown origin) expressed in human HepG2 cells assessed as reduction in progesterone-induced response at 100 nM by MMTV promoter-driven luciferase reporter gene assay. The data set is classed as cell-based. In short, it runs like this: as §1

Data set [10] concerns the target T2, Glucocorticoid receptor (Homo sapiens). The data set is described as follows: Antagonist activity at glucocorticoid receptor (unknown origin) expressed in human HepG2 cells assessed as reduction in dexamethasone-induced response at 10 uM by MMTV promoter-driven luciferase reporter gene assay. In kind it is cell-based. The conditions noted are these: in the assay text read “GRE promoter-driven” for “MMTV promoter-driven”. An outline of the steps: as §2

With `CC(=O)O[C@@H](C[C@@H](C)C1=C2[C@H](O)[C@H](O)[C@H]3[C@@]4(C)CCC(=O)C(C)(C)[C@@H]4CC[C@]3(C)[C@@]2(C)CC1=O)[C@H]1OC1(C)C`, the Activity result with HepG2 was “Non-toxic”. The results for the Activity (% of progesterone control) in [1] and in data set [4] were 64% and 71%, respectively. Also, the outcome in [2], in [5], in data set [6] and in data set [7] was inactive. Also, the inhibition result in data set [3] and in data set [9] was “inactive” each time. For the same molecule, the Activity (% of dexamethasone control) in data set [8] stood at 56%; in data set [10], 30%.
Regarding `C[C@H](C[C@H](O)[C@H]1OC1(C)C)C1=C2C[C@H](O)[C@H]3[C@@]4(C)CCC(=O)C(C)(C)[C@@H]4CC[C@]3(C)[C@@]2(C)CC1` [ALISOL B], the Activity entry with HepG2 is given as “Toxic”.
In the case of `CC(=O)O[C@@H](C[C@@H](C)C1=C2C[C@H](O)[C@H]3[C@@]4(C)CCC(=O)C(C)(C)[C@@H]4CC[C@]3(C)[C@@]2(C)CC1)[C@@H](O)C(C)(C)O`, the Activity result in the data set with HepG2 is given as “Non-toxic”. Besides, the figures for the Activity (% of progesterone control) in [1] and in data set [4] were 66% and 82%, respectively. Moreover, the result in data set [2], in data set [5], in data set [6] and in data set [7] was inactive. Also, the inhibition entry in [3] and in [9] was “Active” throughout. In addition, the Activity (% of dexamethasone control) came out at 56% in [8] and 39% in [10].
